24 molecules from ChEMBL document CHEMBL1146144, “Identification of a novel boron-containing antibacterial agent (AN0128) with anti-inflammatory activity, for the potential treatment of cutaneous diseases” (2006) can be followed below.

Converted amounts (≈) assume the structure as drawn.

Type in all cases: functional
One assay has as its system Haemophilus influenzae. Kind of assay: Antibacterial activity against Haemophilus influenzae.
A further assay relates to Staphylococcus aureus. Kind of assay: Antibacterial activity against Staphylococcus aureus.
The subject of assay [1] is Staphylococcus epidermidis. As to the kind of experiment: Antibacterial activity against Staphylococcus epidermidis.
For a further assay, the system named is Bacillus subtilis. Kind of assay: Antibacterial activity against Bacillus subtilis.
In assay [2] the test system is PBMC. Kind of assay: Inhibition of LPS-induced TNFalpha release in human PBMC at 10 uM relative to Dexamethasone. An outline of the steps: (§1)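 Test compound at a single concentration of 10. Stimulation: LPS for 24 h (TNF-α, IL-1β), PHA for 24 h (IFN-γ), concanavalin A for 48 h (IL-4). Cytokines released were measured by ELISA. Inhibition is given as percent of untreated control.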

The next assay deals with Cutibacterium acnes. Kind of assay: Antibacterial activity against Propionibacterium acnes.
Assay [3] relates to PBMC. Kind of assay: Inhibition of LPS-induced IL1-beta release in human PBMC at 10 uM […]. The gist of the method:
as §1

Assay [4] concerns PBMC. Kind of assay: Inhibition of PHA-induced IFN-gamma release in human PBMC at 10 uM relative to Dexamethasone. An outline of the steps: as §1
In assay [5] the test system is PBMC. Kind of assay: Inhibition of concanavalin A-induced IL4 release in human PBMC at 10 uM relative to Dexamethasone. An outline of the steps: as §1

As to `O=C(OB(c1ccc(Cl)cc1)c1ccc(Cl)nc1)c1ncccc1O`, the MIC (against Haemophilus influenzae; in the assay on Staphylococcus aureus; in [1]) was 32 µg/mL (≈ 85.8 µM) in each case.

As for `O=C(OB(c1cccnc1)c1cccc(Cl)c1)c1ncccc1O`, the MIC against Haemophilus influenzae was 32 µg/mL (≈ 94.5 µM); with Staphylococcus aureus it was 16 µg/mL (≈ 47.3 µM); in [1], 32 µg/mL (≈ 94.5 µM).

Consider `Cc1ccc(B(OC(=O)c2ncccc2O)c2ccc(C)c(Cl)c2)cc1Cl`, for which the MIC in the assay with Bacillus subtilis was 1 µg/mL (≈ 2.5 µM); in the assay with Haemophilus influenzae, more than 64 µg/mL; in the assay on Cutibacterium acnes, 0.3 µg/mL (≈ 0.75 µM); against Staphylococcus aureus, 1 µg/mL (≈ 2.5 µM); in [1], 0.5 µg/mL (≈ 1.25 µM). The inhibition (commonly the relative decrease from the control value, in per cent) at 10 µM with PBMC [2] is 100%; with PBMC [3], 99%; in the assay on PBMC [4] it was -20%; in the assay with PBMC [5], -21%.

With `O=C(OB(c1ccc(Cl)cc1)c1cccnc1)c1ncccc1O`, the MIC stood at 16 µg/mL (≈ 47.3 µM) against Haemophilus influenzae, 64 µg/mL (≈ 189 µM) against Staphylococcus aureus and 32 µg/mL (≈ 94.5 µM) in [1].

On to `O=C(OB(c1ccc(F)c(Cl)c1)c1ccc(F)c(Cl)c1)c1ncccc1O`, for which the MIC in the assay with Bacillus subtilis stood at 8 µg/mL (≈ 19.6 µM); against Haemophilus influenzae it was 4 µg/mL (≈ 9.8 µM); against Cutibacterium acnes, 3 µg/mL (≈ 7.35 µM); in the assay with Staphylococcus aureus it was 1 µg/mL (≈ 2.45 µM); in [1], 8 µg/mL (≈ 19.6 µM).

In the case of `O=C(OB(c1ccsc1)c1cccc(Cl)c1)c1ncccc1O`, the MIC came out at 16 µg/mL (≈ 46.6 µM) in the assay with Bacillus subtilis; 32 µg/mL (≈ 93.1 µM) against Haemophilus influenzae; 10 µg/mL (≈ 29.1 µM) against Cutibacterium acnes; 32 µg/mL (≈ 93.1 µM) in the assay on Staphylococcus aureus; 32 µg/mL (≈ 93.1 µM) in [1].

For `Cc1ccc(B(OC(=O)c2ncccc2O)c2ccc(C)c(Cl)c2)cc1`, the MIC against Bacillus subtilis is 2 µg/mL (≈ 5.47 µM); in the assay with Haemophilus influenzae, more than 64 µg/mL; in the assay on Cutibacterium acnes, 3 µg/mL (≈ 8.21 µM); against Staphylococcus aureus it was 4 µg/mL (≈ 10.9 µM); in assay [1], 2 µg/mL (≈ 5.47 µM).

As to `O=C(OB(c1cccc(Cl)c1)c1cccc(Cl)c1)c1ncccc1O`, the MIC in the assay with Bacillus subtilis is 16 µg/mL (≈ 43 µM); in the assay with Haemophilus influenzae, 16 µg/mL (≈ 43 µM); in the assay on Cutibacterium acnes, 10 µg/mL (≈ 26.9 µM); against Staphylococcus aureus it was not above 0.125 µg/mL; in assay [1], 8 µg/mL (≈ 21.5 µM).

For `Cc1ccc(B(OC(=O)c2ncccc2N)c2ccc(C)c(Cl)c2)cc1Cl`, the MIC is 2 µg/mL (≈ 5.01 µM) in the assay with Bacillus subtilis; more than 64 µg/mL in the assay with Haemophilus influenzae; 1 µg/mL (≈ 2.51 µM) against Cutibacterium acnes; more than 64 µg/mL with Staphylococcus aureus; more than 64 µg/mL in [1].

For the molecule `Cc1ccc(B(OC(=O)c2ccc(C(=O)O)cn2)c2ccc(C)c(Cl)c2)cc1Cl`, the MIC in the assay with Bacillus subtilis was 8 µg/mL (≈ 18.7 µM); against Haemophilus influenzae, 8 µg/mL (≈ 18.7 µM); in the assay on Cutibacterium acnes it was 3 µg/mL (≈ 7.01 µM); against Staphylococcus aureus, 0.5 µg/mL (≈ 1.17 µM); in assay [1], 8 µg/mL (≈ 18.7 µM). In addition, the inhibition at 10 µM came out at 100% in the assay with PBMC [2], 80% in the assay on PBMC [3], 24% in the assay on PBMC [4] and 9% with PBMC [5].

Regarding `O=C(OB(c1ccc(Cl)cc1)c1ccc(Cl)cc1)c1ncccc1O`, the MIC with Bacillus subtilis stood at 1 µg/mL (≈ 2.69 µM); with Haemophilus influenzae, 16 µg/mL (≈ 43 µM); in the assay with Cutibacterium acnes, 1 µg/mL (≈ 2.69 µM); against Staphylococcus aureus, 4 µg/mL (≈ 10.8 µM); in [1] it was 1 µg/mL (≈ 2.69 µM).

Turning to `Cc1ccccc1B(OC(=O)c1ncccc1O)c1cccc(Cl)c1`, the MIC with Bacillus subtilis is 4 µg/mL (≈ 11.4 µM); with Haemophilus influenzae it was more than 64 µg/mL; in the assay with Cutibacterium acnes, 3 µg/mL (≈ 8.53 µM); against Staphylococcus aureus it was 8 µg/mL (≈ 22.8 µM); in assay [1], 8 µg/mL (≈ 22.8 µM).

Regarding `CSc1cccc(B(OC(=O)c2ncccc2O)c2cccc(Cl)c2)c1`, the MIC against Bacillus subtilis is 4 µg/mL (≈ 10.4 µM); against Haemophilus influenzae it was more than 64 µg/mL; with Cutibacterium acnes it was 3 µg/mL (≈ 7.82 µM); against Staphylococcus aureus, 8 µg/mL (≈ 20.9 µM); in [1], 8 µg/mL (≈ 20.9 µM).

Regarding `Cc1ccc(B(OC(=O)c2ncccc2C(=O)c2ccccc2)c2ccc(C)c(Cl)c2)cc1Cl`, the MIC was 64 µg/mL (≈ 131 µM) against Bacillus subtilis; more than 64 µg/mL in the assay on Haemophilus influenzae; 30 µg/mL (≈ 61.5 µM) with Cutibacterium acnes; 0.5 µg/mL (≈ 1.02 µM) against Staphylococcus aureus; 32 µg/mL (≈ 65.5 µM) in assay [1].

Take `CN(C)c1ccc(B(OC(=O)c2ncccc2O)c2ccc(N(C)C)c(Cl)c2)cc1Cl`: the MIC in the assay with Bacillus subtilis is 64 µg/mL (≈ 140 µM); in the assay with Haemophilus influenzae, more than 64 µg/mL; against Staphylococcus aureus, 32 µg/mL (≈ 69.8 µM); in assay [1], 32 µg/mL (≈ 69.8 µM).

On to `Cc1ccc(B(OC(=O)c2cc(C(=O)O)ccn2)c2ccc(C)c(Cl)c2)cc1Cl`, for which the MIC turned out to be 3 µg/mL (≈ 7.01 µM) in the assay on Cutibacterium acnes, 2 µg/mL (≈ 4.67 µM) against Staphylococcus aureus and 4 µg/mL (≈ 9.34 µM) in assay [1].

Regarding `Cc1cc(Cl)ccc1B(OC(=O)c1ncccc1O)c1ccc(Cl)cc1C`, the MIC against Bacillus subtilis worked out at 0.5 µg/mL (≈ 1.25 µM); against Haemophilus influenzae, 16 µg/mL (≈ 40 µM); in the assay on Cutibacterium acnes it was 0.3 µg/mL (≈ 0.75 µM); against Staphylococcus aureus, 4 µg/mL (≈ 10 µM); in assay [1], 2 µg/mL (≈ 5 µM). Moreover, the inhibition at 10 µM with PBMC [2] came out at 101%; in the assay with PBMC [3] it was 103%; in the assay on PBMC [4], 15%; in the assay with PBMC [5], 57%.

As to `Cc1ccc(B(OC(=O)c2ccccn2)c2ccc(C)c(Cl)c2)cc1Cl`, the values for the MIC (with Staphylococcus aureus; in assay [1]) were 0.5 µg/mL (≈ 1.3 µM) and more than 64 µg/mL, respectively.

For `Cc1ccc(B(OC(=O)c2ncccc2C(=O)O)c2ccc(C)c(Cl)c2)cc1Cl`, the MIC against Bacillus subtilis amounted to 8 µg/mL (≈ 18.7 µM); in the assay on Haemophilus influenzae it was 8 µg/mL (≈ 18.7 µM); in the assay with Cutibacterium acnes, 3 µg/mL (≈ 7.01 µM); against Staphylococcus aureus, 0.125 µg/mL (≈ 0.292 µM); in [1] it was 4 µg/mL (≈ 9.34 µM).

Consider `CCOc1ccc(B(OC(=O)c2ncccc2O)c2ccc(OCC)c(Cl)c2)cc1Cl`, for which the MIC against Bacillus subtilis was 2 µg/mL (≈ 4.35 µM); against Haemophilus influenzae, more than 64 µg/mL; with Cutibacterium acnes, 1 µg/mL (≈ 2.17 µM); in the assay on Staphylococcus aureus, 2 µg/mL (≈ 4.35 µM); in assay [1] it was 2 µg/mL (≈ 4.35 µM).

For the molecule `CC(=O)Oc1cccnc1C(=O)OB(c1ccc(C)c(Cl)c1)c1ccc(C)c(Cl)c1`, the MIC in the assay with Bacillus subtilis is 0.5 µg/mL (≈ 1.13 µM); with Haemophilus influenzae, more than 64 µg/mL; against Cutibacterium acnes, 1 µg/mL (≈ 2.26 µM); against Staphylococcus aureus it was 2 µg/mL (≈ 4.52 µM); in [1], 1 µg/mL (≈ 2.26 µM). The figures for the inhibition at 10 µM in the assay with PBMC [2] and in the assay on PBMC [3] were 101% and -49%, respectively.

With `Cc1ccc(B(CCc2ccccc2)OC(=O)c2ncccc2O)cc1Cl`, the MIC was 1 µg/mL (≈ 2.63 µM) in the assay on Bacillus subtilis; more than 64 µg/mL with Haemophilus influenzae; 1 µg/mL (≈ 2.63 µM) in the assay with Cutibacterium acnes; 0.5 µg/mL (≈ 1.32 µM) against Staphylococcus aureus; 1 µg/mL (≈ 2.63 µM) in assay [1].

For the molecule `O=C(OB(c1cccc(F)c1)c1cccc(F)c1)c1ncccc1O`, the MIC was more than 64 µg/mL against Bacillus subtilis; more than 64 µg/mL with Haemophilus influenzae; more than 100 µg/mL in the assay with Cutibacterium acnes; more than 64 µg/mL in the assay with Staphylococcus aureus; more than 64 µg/mL in assay [1].

For the molecule `CC[C@H]1OC(=O)[C@H](C)[C@@H](O[C@H]2C[C@@](C)(OC)[C@@H](O)[C@H](C)O2)[C@H](C)[C@@H](O[C@@H]2O[C@H](C)C[C@H](N(C)C)[C@H]2O)[C@](C)(O)C[C@@H](C)C(=O)[C@H](C)[C@@H](O)[C@]1(C)O` [ERYTHROMYCIN], the MIC against Bacillus subtilis stood at 0.1 µg/mL (≈ 0.136 µM); against Haemophilus influenzae it was 4 µg/mL (≈ 5.45 µM); against Cutibacterium acnes it was 0.1 µg/mL (≈ 0.136 µM); in the assay on Staphylococcus aureus, 0.5 µg/mL (≈ 0.681 µM); in [1], 0.15 µg/mL (≈ 0.204 µM). Further, the inhibition at 10 µM with PBMC [2] was 22%; in the assay with PBMC [3] it was -32%.
